In assay [1] the target is T1, Alpha-1B adrenergic receptor (Rattus norvegicus) (UniProt P15823).
T1 sequence (whole entry): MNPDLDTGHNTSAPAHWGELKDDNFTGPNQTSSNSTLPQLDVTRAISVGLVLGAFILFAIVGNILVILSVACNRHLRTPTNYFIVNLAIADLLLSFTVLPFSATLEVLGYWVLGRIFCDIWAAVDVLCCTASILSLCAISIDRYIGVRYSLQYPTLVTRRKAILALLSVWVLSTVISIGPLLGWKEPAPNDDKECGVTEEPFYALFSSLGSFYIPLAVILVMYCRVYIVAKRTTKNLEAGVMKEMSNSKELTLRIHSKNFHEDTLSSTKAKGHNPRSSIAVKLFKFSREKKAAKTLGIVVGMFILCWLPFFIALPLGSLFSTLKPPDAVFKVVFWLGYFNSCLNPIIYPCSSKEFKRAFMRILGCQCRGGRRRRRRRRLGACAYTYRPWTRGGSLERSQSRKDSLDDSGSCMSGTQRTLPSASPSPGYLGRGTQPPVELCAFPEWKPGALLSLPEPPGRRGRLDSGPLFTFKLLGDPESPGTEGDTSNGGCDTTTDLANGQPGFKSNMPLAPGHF
The assay is described as follows: Antagonist activity at adrenergic Alpha-1B receptor in Wistar rat spleen assessed as inhibition of […]-indcuced contraction. Format: functional, tissue-based.

Assay [2] has as its target T2, Alpha-1A adrenergic receptor (Rattus norvegicus) (UniProt P43140).
T2 sequence (whole entry): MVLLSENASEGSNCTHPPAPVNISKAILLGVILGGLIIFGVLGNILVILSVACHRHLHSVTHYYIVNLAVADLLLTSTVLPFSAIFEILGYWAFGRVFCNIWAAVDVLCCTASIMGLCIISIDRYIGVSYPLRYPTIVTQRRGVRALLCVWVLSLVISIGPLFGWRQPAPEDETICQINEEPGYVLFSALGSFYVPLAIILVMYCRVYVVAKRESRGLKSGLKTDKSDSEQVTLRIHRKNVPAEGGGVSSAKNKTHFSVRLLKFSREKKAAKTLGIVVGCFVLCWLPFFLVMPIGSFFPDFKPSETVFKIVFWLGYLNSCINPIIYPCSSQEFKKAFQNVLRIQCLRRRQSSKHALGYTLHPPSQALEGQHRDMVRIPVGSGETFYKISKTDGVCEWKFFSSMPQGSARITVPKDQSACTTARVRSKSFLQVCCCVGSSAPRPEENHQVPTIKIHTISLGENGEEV
As to the kind of experiment: Antagonist activity at adrenergic alpha1A receptor in Wistar rat vas deference assessed as inhibition of (-)-noradrenaline-indcuced contraction. It counts as functional. The method in brief:
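Tissue in Tyrode with 0.1 µM cocaine, equilibrated 60 min with washes every 15 min, primed twice with 10 µM noradrenaline. A noradrenaline curve gave the basal response. Antagonist 30 min, then 30 min washing, then a new agonist curve.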

The target of assay [3] is T3, Alpha-1D adrenergic receptor (Rattus norvegicus) (UniProt P23944).
T3 sequence (whole entry): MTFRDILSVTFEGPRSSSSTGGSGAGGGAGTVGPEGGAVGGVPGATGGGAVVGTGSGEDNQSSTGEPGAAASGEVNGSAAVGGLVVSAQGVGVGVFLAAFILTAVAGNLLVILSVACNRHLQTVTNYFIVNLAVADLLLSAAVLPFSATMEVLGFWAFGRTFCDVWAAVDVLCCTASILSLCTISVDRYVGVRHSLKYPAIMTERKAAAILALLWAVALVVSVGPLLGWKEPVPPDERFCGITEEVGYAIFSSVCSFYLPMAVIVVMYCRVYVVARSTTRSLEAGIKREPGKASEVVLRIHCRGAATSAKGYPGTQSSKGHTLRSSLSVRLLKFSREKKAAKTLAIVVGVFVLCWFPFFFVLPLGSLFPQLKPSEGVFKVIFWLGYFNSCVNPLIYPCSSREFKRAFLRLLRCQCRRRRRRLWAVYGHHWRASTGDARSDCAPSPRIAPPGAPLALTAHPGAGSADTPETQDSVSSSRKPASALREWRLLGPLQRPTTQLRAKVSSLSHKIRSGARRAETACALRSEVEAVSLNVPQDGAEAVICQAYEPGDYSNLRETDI
As to the kind of experiment: Antagonist activity at adrenergic Alpha-1D receptor in Wistar rat thoracic aorta assessed as inhibition of (-)-noradrenaline-indcuced contraction. It counts as functional, tissue-based.

By pKb is commonly meant −log10 of the Kb, conventionally taken in molar units. With `COc1cccc(OC)c1OCCNCC1COc2ccccc2O1` (stereo unspecified), the negative-log Kb (pKb) in assay [1] amounted to 8.16; in assay [2], 9.51; in assay [3], 8.8.
The corresponding values for `COc1cccc(OC)c1OCCNCCOc1ccccc1OCc1ccccc1` are 8.3, 8.39 and 9.37.

The record behind these values is ChEMBL document CHEMBL1250525, “Structure-activity relationships in 1,4-benzodioxan-related compounds. 10. Novel α1-adrenoreceptor antagonists related to openphendioxan: synthesis, biological evaluation, and α1d computational study” (Bioorg Med Chem, 2010).
